Laboratory results reported in ChEMBL document CHEMBL1141664, “Design and evaluation of anacardic acid derivatives as anticavity agents” (2008).
In brackets after ≈: the same amount, converted by molar mass. Activity calls are given as the source filed them. No cut-off for these calls is given here.

Tests used:
Streptococcus mutans [1] = assay: Antibacterial activity against Streptococcus mutans ATCC 25175 after 2 days by twofold broth dilution method; format: functional; settings: ATCC 25175, 48 h
Method in brief: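 Freeze-dried S. mutans grown stationary 2 days at 37 °C in 3.7% BHI broth, then used as inoculum. Compounds serially 2-fold diluted in DMF and added to BHI broth, with solubility limiting the top concentration. MIC is the lowest concentration giving complete inhibition of visible growth after 2 days at 37 °C. At least triplicate on separate occasions.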

Escherichia coli = assay: Antibacterial activity against Escherichia coli ATCC 9637 up to 200 ug/ml after 2 days by twofold broth dilution method; format: functional, organism-based
Method in brief: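 Twofold serial broth dilution run in NYG broth (0.8% nutrient broth, 0.5% yeast extract, 0.1% glucose). MIC is the lowest concentration fully inhibiting visible growth.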

Cutibacterium acnes = assay: Antibacterial activity against Propionibacterium acnes ATCC 11827; format: functional
Streptococcus mutans [2] = assay: Antibacterial activity against Streptococcus mutans ATCC 25175 after 2 days by twofold broth dilution method in presence of anethole; format: functional; settings: ATCC 25175, 48 h

Compound | MIC (Streptococcus mutans [1]) | MIC (Cutibacterium acnes) | MBC (Streptococcus mutans [1]) | Activity (Escherichia coli) | MBC (Streptococcus mutans [2])
CCCCCCCCCCCCCCCc1cccc(O)c1C(=O)O [ANACARDIC ACID] | > 800 µg/mL | 0.78 µg/mL (≈ 2.24 µM) | – | inactive | –
CCCCCCOC(=O)c1ccccc1O | – | – | – | inactive | –
C/C=C/c1ccc(OC)cc1 | – | – | – | inactive | –
O=C(O)c1c(O)cccc1CCc1ccc(O)cc1 | 100 µg/mL (≈ 387 µM) | – | – | inactive | –
CCCCCCCCCOC(=O)c1ccccc1O | – | – | – | inactive | –
C=CC/C=C\C/C=C\CCCCCCCc1cccc(OC(C)=O)c1C(=O)O | – | – | – | inactive | –
O=C(O)c1c(O)cccc1CCc1ccc(O)cc1O | > 200 µg/mL | – | – | inactive | –
O=C(O)c1c(O)cccc1CCc1cc(O)ccc1O | 200 µg/mL (≈ 729 µM) | – | – | inactive | –
O=C(O)c1c(O)cccc1CCc1ccccc1 | 50 µg/mL (≈ 206 µM) | – | – | inactive | –
O=C(O)c1c(O)cccc1CCc1cc(O)c(O)cc1O | 200 µg/mL (≈ 689 µM) | – | – | inactive | –
O=C(O)c1c(O)cccc1CCc1ccc(O)c(O)c1 | 200 µg/mL (≈ 729 µM) | – | – | inactive | –
C=CC/C=C\C/C=C\CCCCCCCc1cccc(O)c1C(=O)OC | – | – | – | inactive | –

Second part, led by results:

MIC (Streptococcus mutans [1]) | MIC (Cutibacterium acnes) | Compound | MBC (Streptococcus mutans [1]) | Activity (Escherichia coli) | MBC (Streptococcus mutans [2])
6.25 µg/mL (≈ 18 µM) | – | CCCCCC/C=C\CCCCCCCc1cccc(O)c1C(=O)O [GINGKOLIC ACID] | 6.25 µg/mL (≈ 18 µM) | inactive | –
6.25 µg/mL (≈ 23.8 µM) | – | O=C(O)c1c(O)cccc1CC1CCCCCCC1 | – | inactive | –
1.56 µg/mL (≈ 4.56 µM) | – | C=CC/C=C\C/C=C\CCCCCCCc1cccc(O)c1C(=O)O [ANACARDIC ACID] | 6.25 µg/mL (≈ 18.2 µM) | inactive | 0.78 µg/mL
25 µg/mL (≈ 107 µM) | – | O=C(O)c1c(O)cccc1CC1CCCCC1 | – | inactive | –
25 µg/mL (≈ 113 µM) | – | O=C(O)c1c(O)cccc1CC1CCCC1 | – | inactive | –
1.56 µg/mL (≈ 5.09 µM) | – | CCCCCCCCCCCCc1cccc(O)c1C(=O)O | 6.25 µg/mL (≈ 20.4 µM) | inactive | –
6.25 µg/mL (≈ 23.1 µM) | – | O=C(O)c1c(O)cccc1CCCCc1ccccc1 | – | inactive | –
1.56 µg/mL (≈ 4.9 µM) | – | O=C(O)c1c(O)cccc1CC1CCCCCCCCCCC1 | – | inactive | –
3.13 µg/mL (≈ 11.8 µM) | – | CCCCCC(CC)Cc1cccc(O)c1C(=O)O (stereo unspecified) | – | inactive | –
3.13 µg/mL (≈ 9.09 µM) | – | CCC/C=C\C/C=C\CCCCCCCc1cccc(O)c1C(=O)O | 3.13 µg/mL (≈ 9.09 µM) | inactive | –
3.13 µg/mL (≈ 12.6 µM) | – | O=C(O)c1c(O)cccc1CCC1CCCCC1 | – | inactive | –
0.78 µg/mL (≈ 2.67 µM) | – | CC(C)CCCC(C)CCCc1cccc(O)c1C(=O)O (stereo unspecified) | – | inactive | –
12.5 µg/mL (≈ 52.9 µM) | – | CCCCC(C)Cc1cccc(O)c1C(=O)O (stereo unspecified) | – | inactive | –
